Results from ChEMBL document CHEMBL4609997, “Synthesis and biological activities of amino acids functionalized α-GalCer analogues” (Bioorg Med Chem, 2020).
Activity calls are given as the source filed them. The rule behind the calls is not given here.

Assays:
[1] = target: T1, Antigen-presenting glycoprotein CD1d (Mus musculus) (UniProt P11609+P11610); experiment: Binding affinity to CD1d in C57BL/6 mouse splenocytes assessed as iNKT cell stimulating activity by measuring induction of Th1-cytokine, IFN-gamma production incubated for 48 hrs by ELISA; type: cell-based
In short: (§1)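 Spleens from female C57BL/6 mice passed through a 100 µM strainer, RBC-lysed (ammonium chloride/KHCO3/EDTA buffer, pH 7.2, 5 min, 4 °C), PBS-washed. Splenocytes at 1×10^5/well in RPMI 1640 with 10% FBS and 1% penicillin-streptomycin, exposed to glycolipid at three concentrations (0.01-1 µM) for 48 h at 37 °C. IFN-γ and IL-4 in supernatant measured by ELISA (pg/mL); α-GalCer positive control.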

Splenocyte [2] = experiment: Induction of cell proliferation in C57BL/6 mouse splenocytes at 1 uM incubated for 48 hrs by MTT assay; type: functional, cell-based
In short: (§2)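 Female C57BL/6 splenocytes, strained and RBC-lysed, plated at 1×10^5/well in RPMI 1640 with 10% FBS and 1% penicillin-streptomycin, treated 48 h at 37 °C at 1, 0.1 and 0.01 µM. MTT (5 mg/mL) added for 4 h, formazan dissolved in DMSO, OD read at 570 nm. Viability given as % of medium-only control cells.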

Mus musculus [3] = experiment: Immunostimulatory activity in C57BL/6 mouse assessed as induction of Th1 cytokine-biased response by measuring IFN-gamma/IL-4 ratio at 100 ug/kg, ip measured after 24 hrs by ELISA
Splenocyte [4] = experiment: Induction of cell proliferation in C57BL/6 mouse splenocytes incubated for 48 hrs by MTT assay; type: functional, cell-based; in short: as §2
Splenocyte [5] = experiment: Cytotoxicity against C57BL/6 mouse splenocytes assessed as reduction in cell viability at 0.01 to 1 uM incubated for 48 hrs by MTT assay; type: cell-based; in short: as §2
[6] = target: T1, Antigen-presenting glycoprotein CD1d (Mus musculus); experiment: Binding affinity to CD1d in C57BL/6 mouse splenocytes assessed as iNKT-cell stimulating activity by measuring IFN-gamma/IL-4 ratio at 0.01 uM incubated for 48 hrs by ELISA; type: cell-based; details: in the assay text read “IFN-gamma/IL-4 ratio” for “IFN-gamma/IL-6 ratio”
In short: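 Splenocytes prepared and cultured as for the cytokine assay (1×10^5/well, RPMI 1640 with 10% FBS, 48 h, 37 °C). IFN-γ and IL-4 determined by ELISA at 0.01 µM glycolipid and expressed as the relative proportion (IFN-γ/IL-4 ratio).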

[7] = target: T1, Antigen-presenting glycoprotein CD1d (Mus musculus); experiment: Binding affinity to CD1d in C57BL/6 mouse splenocytes assessed as iNKT cell stimulating activity by measuring induction of Th2-cytokine, IL-4 production incubated for 48 hrs by ELISA; type: cell-based; in short: as §1
Mus musculus [8] = experiment: Immunostimulatory activity in C57BL/6 mouse assessed as increase in IL-4 level in serum at 100 ug/kg, ip measured after 6 hrs by ELISA; type: functional, organism-based
In short: (§3)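 Female C57BL/6 mice, 7-8 weeks, 25-28 g, SPF housing. Glycolipid 1 mg/mL DMSO stock diluted in PBS, given ip at 100 µg/kg. Serum taken at several time points after injection and IFN-γ and IL-4 measured by ELISA; 3 mice per group, each serum tested individually.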

[9] = target: T1, Antigen-presenting glycoprotein CD1d (Mus musculus); experiment: Binding affinity to CD1d in C57BL/6 mouse splenocytes assessed as iNKT cell stimulating activity by measuring maximal induction of Th2-cytokine, IL-4 production at 1 uM incubated for 48 hrs by ELISA; type: cell-based; in short: as §1
Mus musculus [10] = experiment: Immunostimulatory activity in C57BL/6 mouse assessed as induction of Th1 cytokine-biased response by measuring AUC ratio of IFN-gamma/IL-4 cytokine release at 100 ug/kg, ip measured after 24 hrs by ELISA; type: functional
In short: (§4)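 Female C57BL/6 mice given glycolipid ip at 100 µg/kg (DMSO stock diluted in PBS). Serum IFN-γ and IL-4 measured by ELISA at several time points up to 24 h, 3 mice per group tested individually. Th1 bias expressed as IFN-γ/IL-4 ratio and as area-under-curve ratio of IFN-γ/IL-4 release.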

[11] = target: T1, Antigen-presenting glycoprotein CD1d (Mus musculus); experiment: Binding affinity to CD1d in C57BL/6 mouse splenocytes assessed as iNKT cell stimulating activity by measuring maximal induction of Th1-cytokine, IFN-gamma production at 1 uM incubated for 48 hrs by ELISA; type: cell-based; in short: as §1
Mus musculus [12] = experiment: Immunostimulatory activity in C57BL/6 mouse assessed as IFN-gamma level in serum at 100 ug/kg, ip measured after 24 hrs by ELISA; type: functional; in short: as §3
Mus musculus [13] = experiment: Immunostimulatory activity in C57BL/6 mouse assessed as increase in IFN-gamma level in serum at 100 ug/kg, ip measured after 6 to 24 hrs by ELISA; type: functional, organism-based; in short: as §3
Mus musculus [14] = experiment: Immunostimulatory activity in C57BL/6 mouse assessed as induction of Th1 cytokine-biased response by measuring IFN-gamma/IL-6 ratio at 100 ug/kg, ip measured after 24 hrs by ELISA; type: functional; details: in the assay text read “IFN-gamma/IL-4 ratio” for “IFN-gamma/IL-6 ratio”; in short: as §4
Mus musculus [15] = experiment: Immunostimulatory activity in C57BL/6 mouse assessed as increase in IL-4 level in serum at 100 ug/kg, ip measured after 3 hrs by ELISA; type: functional, organism-based; in short: as §3

Compound | Activity [1] | Ratio [6] | Activity [7] | Activity [9] | Activity [11] | Activity (Splenocyte [2]) | Ratio (Mus musculus [3]) | Activity (Splenocyte [4]) | Activity (Splenocyte [5]) | Activity (Mus musculus [8]) | Ratio (Mus musculus [10]) | Activity (Mus musculus [12]) | Activity (Mus musculus [13]) | Ratio (Mus musculus [14]) | Activity (Mus musculus [15])
CCCCCCCCCCCCCCCCCCCCCCCCCC(=O)N[C@@H](CO[C@H]1O[C@H](Cn2cc(C(=O)NCC(=O)OC)nn2)[C@H](O)[C@H](O)[C@H]1O)[C@H](O)[C@H](O)CCCCCCCCCCCCCC | Dose-dependent effect | 2.1 | Dose-dependent effect | Active | Active | Active |  | Dose-dependent effect | Non-Toxic |  |  | Active | Active |  | Active
CCCCCCCCCCCCCCCCCCCCCCCCCC(=O)N[C@@H](CO[C@H]1O[C@H](Cn2cc(C(=O)N[C@@H](Cc3ccccc3)C(=O)OC)nn2)[C@H](O)[C@H](O)[C@H]1O)[C@H](O)[C@H](O)CCCCCCCCCCCCCC | Dose-dependent effect | 3.3 | Dose-dependent effect | Active | Active | Active |  | Dose-dependent effect | Non-Toxic |  |  | Active | Active |  | Active

Second part, led by results:

Activity [1] | Ratio [6] | Activity [7] | Activity [9] | Activity [11] | Compound | Activity (Splenocyte [2]) | Ratio (Mus musculus [3]) | Activity (Splenocyte [4]) | Activity (Splenocyte [5]) | Activity (Mus musculus [8]) | Ratio (Mus musculus [10]) | Activity (Mus musculus [12]) | Activity (Mus musculus [13]) | Ratio (Mus musculus [14]) | Activity (Mus musculus [15])
Dose-dependent effect | 4.9 | Dose-dependent effect | Active | Active | CCCCCCCCCCCCCCCCCCCCCCCCCC(=O)N[C@@H](CO[C@H]1O[C@H](Cn2cc(C(=O)N[C@@H](CCCCN)C(=O)OC)nn2)[C@H](O)[C@H](O)[C@H]1O)[C@H](O)[C@H](O)CCCCCCCCCCCCCC | Active | 5.6 | Dose-dependent effect | Non-Toxic | Active | 23.6 | 3886 pg/mL |  |  | 
Dose-dependent effect | 1.7 | Dose-dependent effect | Active | Active | CCCCCCCCCCCCCCCCCCCCCCCCCC(=O)N[C@@H](CO[C@H]1O[C@H](Cn2cc(C(=O)N[C@@H](CO)C(=O)OC)nn2)[C@H](O)[C@H](O)[C@H]1O)[C@H](O)[C@H](O)CCCCCCCCCCCCCC | Active |  | Dose-dependent effect | Non-Toxic |  |  | 4755 pg/mL | Active | 1.8 | Active
Dose-dependent effect |  | Dose-dependent effect | Active | Active | CCCCCCCCCCCCCCCCCCCCCCCCCC(=O)N[C@@H](CO[C@H]1O[C@H](CO)[C@H](O)[C@H](O)[C@H]1O)[C@H](O)[C@H](O)CCCCCCCCCCCCCC [RGI-7000] |  |  |  |  |  | 13.2 | 2925 pg/mL | Active | 2.5 | Active
